Reference: ChEMBL document CHEMBL1156517, “Targeting thyroid hormone receptor-beta agonists to the liver reduces cholesterol and triglycerides and improves the therapeutic index” (Proc Natl Acad Sci U S A, 2007)

How the values were obtained:
Design in all cases: dose 5 mg/kg, route oral
Conditions in all cases: in vivo
Lung [1] = experiment: Biodistribution in Sprague-Dawley rat lung at 5 mg/kg, po after 3 hrs; assay type: ADME, organism-based
Outline: (§1)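 Male SD rats (n = 4 per group) were dosed orally with [¹⁴C]-labelled prodrug at 5 mg/kg. Animals were killed 3 or 24 h after dosing. Harvested tissues, blood and plasma were processed and analysed directly for radioactivity by liquid scintillation counting.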

[2] = Biodistribution in Sprague-Dawley rat cervical lymph node at 5 mg/kg, po after 24 hrs; assay type: ADME, organism-based; outline: as §1
Kidney [3] = experiment: Biodistribution in Sprague-Dawley rat kidney at 5 mg/kg, po after 24 hrs; assay type: ADME, organism-based; outline: as §1
[4] = Biodistribution in Sprague-Dawley rat mesenteric lymph at 5 mg/kg, po after 24 hrs; assay type: ADME, organism-based, Mesenteric lymph node; outline: as §1
[5] = Biodistribution in Sprague-Dawley rat stomach C&W at 5 mg/kg, po after 3 hrs; assay type: ADME, organism-based
Outline: (§2)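 Male SD rats (n = 4 per group) were given [¹⁴C]-labelled compound at 5 mg/kg per os. They were killed 3 and 24 h after dosing. Harvested tissues were processed and radioactivity was measured directly by liquid scintillation counting.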

[6] = Biodistribution in Sprague-Dawley rat stomach at 5 mg/kg, po after 3 hrs; assay type: ADME, organism-based; outline: as §2
Thymus [7] = experiment: Biodistribution in Sprague-Dawley rat thymus at 5 mg/kg, po after 24 hrs; assay type: ADME, organism-based; outline: as §2
[8] = Biodistribution in Sprague-Dawley rat epididymal fat at 5 mg/kg, po after 24 hrs; assay type: ADME, organism-based, Adipose tissue; outline: as §1
Liver [9] = experiment: Biodistribution in Sprague-Dawley rat liver at 5 mg/kg, po after 24 hrs; assay type: ADME, organism-based; outline: as §1
[10] = Biodistribution in Sprague-Dawley rat stomach C&W at 5 mg/kg, po after 24 hrs; assay type: ADME, organism-based; outline: as §2
Spleen [11] = experiment: Biodistribution in Sprague-Dawley rat spleen at 5 mg/kg, po after 24 hrs; assay type: ADME, organism-based; outline: as §1
[12] = Biodistribution in Sprague-Dawley rat femur bone at 5 mg/kg, po after 24 hrs; assay type: ADME, organism-based, Bone element; outline: as §1
[13] = Biodistribution in Sprague-Dawley rat small intestine C&W at 5 mg/kg, po after 24 hrs; assay type: ADME, organism-based; outline: as §1
Brain [14] = experiment: Biodistribution in Sprague-Dawley rat brain at 5 mg/kg, po after 3 hrs; assay type: ADME, organism-based; outline: as §1
Plasma [15] = experiment: Biodistribution in Sprague-Dawley rat plasma at 5 mg/kg, po after 3 hrs; assay type: ADME, organism-based; outline: as §1
[16] = Biodistribution in Sprague-Dawley rat bone marrow at 5 mg/kg, po after 3 hrs; assay type: ADME, organism-based; outline: as §1
[17] = Biodistribution in Sprague-Dawley rat bone marrow at 5 mg/kg, po after 24 hrs; assay type: ADME, organism-based; outline: as §1
Plasma [18] = experiment: Biodistribution in Sprague-Dawley rat plasma at 5 mg/kg, po after 24 hrs; assay type: ADME, organism-based; outline: as §1
Thyroid gland [19] = experiment: Biodistribution in Sprague-Dawley rat thyroid at 5 mg/kg, po after 24 hrs; assay type: ADME, organism-based; outline: as §2
Heart [20] = experiment: Biodistribution in Sprague-Dawley rat heart at 5 mg/kg, po after 3 hrs; assay type: ADME, organism-based; outline: as §1
[21] = Biodistribution in Sprague-Dawley rat large intestine at 5 mg/kg, po after 3 hrs; assay type: ADME, organism-based
Outline: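 Male SD rats (n = 4 per group) were given a single oral dose of [¹⁴C]-labelled prodrug at 5 mg/kg. They were killed at 3 and 24 h after dosing. Harvested tissues were processed and analysed directly by liquid scintillation counting to give tissue radioactivity concentrations.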

[22] = Biodistribution in Sprague-Dawley rat small intestine at 5 mg/kg, po after 3 hrs; assay type: ADME, organism-based; outline: as §1
[23] = Biodistribution in Sprague-Dawley rat epididymal fat at 5 mg/kg, po after 3 hrs; assay type: ADME, organism-based, Adipose tissue; outline: as §1
[24] = Biodistribution in Sprague-Dawley rat mesenteric lymph at 5 mg/kg, po after 3 hrs; assay type: ADME, organism-based, Mesenteric lymph node; outline: as §1
Testes [25] = experiment: Biodistribution in Sprague-Dawley rat testes at 5 mg/kg, po after 3 hrs; assay type: ADME, organism-based, Testis; outline: as §2
[26] = Biodistribution in Sprague-Dawley rat large intestine C&W at 5 mg/kg, po after 3 hrs; assay type: ADME, organism-based; outline: as §1
[27] = Biodistribution in Sprague-Dawley rat urinary bladder at 5 mg/kg, po after 3 hrs; assay type: ADME, organism-based; outline: as §2
Thymus [28] = experiment: Biodistribution in Sprague-Dawley rat thymus at 5 mg/kg, po after 3 hrs; assay type: ADME, organism-based; outline: as §2
Blood [29] = experiment: Biodistribution in Sprague-Dawley rat blood at 5 mg/kg, po after 24 hrs; assay type: ADME, organism-based; outline: as §1
[30] = Biodistribution in Sprague-Dawley rat eyes at 5 mg/kg, po after 3 hrs; assay type: ADME, organism-based, Eye; outline: as §1
Zone of skin [31] = experiment: Biodistribution in Sprague-Dawley rat skin at 5 mg/kg, po after 24 hrs; assay type: ADME, organism-based; outline: as §1
Spleen [32] = experiment: Biodistribution in Sprague-Dawley rat spleen at 5 mg/kg, po after 3 hrs; assay type: ADME, organism-based; outline: as §2
Zone of skin [33] = experiment: Biodistribution in Sprague-Dawley rat skin at 5 mg/kg, po after 3 hrs; assay type: ADME, organism-based; outline: as §1
Prostate gland [34] = experiment: Biodistribution in Sprague-Dawley rat prostate at 5 mg/kg, po after 24 hrs; assay type: ADME, organism-based; outline: as §1
Blood [35] = experiment: Biodistribution in Sprague-Dawley rat blood at 5 mg/kg, po after 3 hrs; assay type: ADME, organism-based; outline: as §1
Brain [36] = experiment: Biodistribution in Sprague-Dawley rat brain at 5 mg/kg, po after 24 hrs; assay type: ADME, organism-based; outline: as §1
Adrenal gland [37] = experiment: Biodistribution in Sprague-Dawley rat adrenal gland at 5 mg/kg, po after 3 hrs; assay type: ADME, organism-based; outline: as §1
[38] = Biodistribution in Sprague-Dawley rat large intestine at 5 mg/kg, po after 24 hrs; assay type: ADME, organism-based; outline: as §1
Kidney [39] = experiment: Biodistribution in Sprague-Dawley rat kidney at 5 mg/kg, po after 3 hrs; assay type: ADME, organism-based; outline: as §1
Prostate gland [40] = experiment: Biodistribution in Sprague-Dawley rat prostate at 5 mg/kg, po after 3 hrs; assay type: ADME, organism-based; outline: as §1
Pancreas [41] = experiment: Biodistribution in Sprague-Dawley rat pancreas at 5 mg/kg, po after 3 hrs; assay type: ADME, organism-based; outline: as §1
[42] = Biodistribution in Sprague-Dawley rat pituitary gland at 5 mg/kg, po after 24 hrs; assay type: ADME, organism-based; outline: as §1
[43] = Biodistribution in Sprague-Dawley rat large intestine C&W at 5 mg/kg, po after 24 hrs; assay type: ADME, organism-based; outline: as §1
Lung [44] = experiment: Biodistribution in Sprague-Dawley rat lung at 5 mg/kg, po after 24 hrs; assay type: ADME, organism-based; outline: as §1
Pancreas [45] = experiment: Biodistribution in Sprague-Dawley rat pancreas at 5 mg/kg, po after 24 hrs; assay type: ADME, organism-based; outline: as §1
[46] = Biodistribution in Sprague-Dawley rat cervical lymph node at 5 mg/kg, po after 3 hrs; assay type: ADME, organism-based; outline: as §1
[47] = Biodistribution in Sprague-Dawley rat small intestine at 5 mg/kg, po after 24 hrs; assay type: ADME, organism-based; outline: as §1
[48] = Biodistribution in Sprague-Dawley rat small intestine C&W at 5 mg/kg, po after 3 hrs; assay type: ADME, organism-based; outline: as §1
[49] = Biodistribution in Sprague-Dawley rat urinary bladder at 5 mg/kg, po after 24 hrs; assay type: ADME, organism-based; outline: as §2
Testes [50] = experiment: Biodistribution in Sprague-Dawley rat testes at 5 mg/kg, po after 24 hrs; assay type: ADME, organism-based, Testis; outline: as §2
Muscle tissue [51] = experiment: Biodistribution in Sprague-Dawley rat muscle at 5 mg/kg, po after 3 hrs; assay type: ADME, organism-based; outline: as §1
Thyroid gland [52] = experiment: Biodistribution in Sprague-Dawley rat thyroid at 5 mg/kg, po after 3 hrs; assay type: ADME, organism-based; outline: as §2
Liver [53] = experiment: Biodistribution in Sprague-Dawley rat liver at 5 mg/kg, po after 3 hrs; assay type: ADME, organism-based; outline: as §1
[54] = Biodistribution in Sprague-Dawley rat femur bone at 5 mg/kg, po after 3 hrs; assay type: ADME, organism-based, Bone element; outline: as §1
Muscle tissue [55] = experiment: Biodistribution in Sprague-Dawley rat muscle at 5 mg/kg, po after 24 hrs; assay type: ADME, organism-based; outline: as §1
[56] = Biodistribution in Sprague-Dawley rat eyes at 5 mg/kg, po after 24 hrs; assay type: ADME, organism-based, Eye; outline: as §1
[57] = Biodistribution in Sprague-Dawley rat stomach at 5 mg/kg, po after 24 hrs; assay type: ADME, organism-based; outline: as §2
[58] = Biodistribution in Sprague-Dawley rat pituitary gland at 5 mg/kg, po after 3 hrs; assay type: ADME, organism-based; outline: as §1
Adrenal gland [59] = experiment: Biodistribution in Sprague-Dawley rat adrenal gland at 5 mg/kg, po after 24 hrs; assay type: ADME, organism-based; outline: as §1
Heart [60] = experiment: Biodistribution in Sprague-Dawley rat heart at 5 mg/kg, po after 24 hrs; assay type: ADME, organism-based; outline: as §1

A Drug uptake (Lung [1]) of 0.31 nmol/g, a Drug uptake [2] of 0.03 nmol/g and a Drug uptake (Kidney [3]) of 0.14 nmol/g were found for `Cc1cc(OCP2(=O)OCC[C@@H](c3cccc(Cl)c3)O2)cc([14CH3])c1Cc1ccc(O)c(C(C)C)c1` (stereo not given in full) in this work. For the same molecule, the Drug uptake [4] was 0.05 nmol/g, the Drug uptake [5] was 24.52 nmol/g and the Drug uptake [6] was 76.96 nmol/g. It also gave a Drug uptake (Thymus [7]) of 0.01 nmol/g, a Drug uptake [8] of 0.55 nmol/g and a Drug uptake (Liver [9]) of 3.67 nmol/g. It also gave a Drug uptake [10] of 0.06 nmol/g, a Drug uptake (Spleen [11]) of 0.01 nmol/g and a Drug uptake [12] of 0.02 nmol/g. The Drug uptake [13] was 0.2 nmol/g, the Drug uptake (Brain [14]) was 0.03 nmol/g and the Drug uptake (Plasma [15]) was 0.15 nmol/g. It also gave a Drug uptake [16] of 0.06 nmol/g, a Drug uptake [17] of 0.01 nmol/g and a Drug uptake (Plasma [18]) of 0.05 nmol/g. It also gave a Drug uptake (Thyroid gland [19]) of 0.03 nmol/g, a Drug uptake (Heart [20]) of 0.36 nmol/g and a Drug uptake [21] of 1.23 nmol/g. It also gave a Drug uptake [22] of 28.56 nmol/g, a Drug uptake [23] of 0.15 nmol/g and a Drug uptake [24] of 16.61 nmol/g. For the same molecule, the Drug uptake (Testes [25]) was 0.03 nmol/g, the Drug uptake [26] was 4.68 nmol/g and the Drug uptake [27] was 0.18 nmol/g. The Drug uptake (Thymus [28]) was 0.09 nmol/g, the Drug uptake (Blood [29]) was 0.05 nmol/g and the Drug uptake [30] was 0.04 nmol/g. For the same molecule, the Drug uptake (Zone of skin [31]) was 0.15 nmol/g, the Drug uptake (Spleen [32]) was 2.57 nmol/g and the Drug uptake (Zone of skin [33]) was 0.08 nmol/g. For the same molecule, the Drug uptake (Prostate gland [34]) was 0.03 nmol/g, the Drug uptake (Blood [35]) was 0.12 nmol/g and the Drug uptake (Brain [36]) was 0.01 nmol/g. The Drug uptake (Adrenal gland [37]) was 0.77 nmol/g, the Drug uptake [38] was 0.64 nmol/g and the Drug uptake (Kidney [39]) was 0.48 nmol/g. For the same molecule, the Drug uptake (Prostate gland [40]) was 0.12 nmol/g, the Drug uptake (Pancreas [41]) was 0.25 nmol/g and the Drug uptake [42] was 0.02 nmol/g. For the same molecule, the Drug uptake [43] was 2.5 nmol/g, the Drug uptake (Lung [44]) was 0.04 nmol/g and the Drug uptake (Pancreas [45]) was 0.25 nmol/g. The Drug uptake [46] was 0.12 nmol/g, the Drug uptake [47] was 0.4 nmol/g and the Drug uptake [48] was 39.69 nmol/g. The Drug uptake [49] was 0.05 nmol/g, the Drug uptake (Testes [50]) was 0.04 nmol/g and the Drug uptake (Muscle tissue [51]) was 0.07 nmol/g. It also gave a Drug uptake (Thyroid gland [52]) of 0.2 nmol/g, a Drug uptake (Liver [53]) of 6.67 nmol/g and a Drug uptake [54] of 0.14 nmol/g. For the same molecule, the Drug uptake (Muscle tissue [55]) was 0.01 nmol/g, the Drug uptake [56] was 0.01 nmol/g and the Drug uptake [57] was 0.22 nmol/g. For the same molecule, the Drug uptake [58] was 0.09 nmol/g, the Drug uptake (Adrenal gland [59]) was 0.09 nmol/g and the Drug uptake (Heart [60]) was 0.05 nmol/g.
